# Columns and labels:
# Format in all cases: ADME, organism-based, Macaca mulatta
# [1] = Biodistribution in rhesus monkey occipital lobe at 150.3 MBq, iv after 39 mins; settings: in vivo, 0.65 h
# How it was run: (§1)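 Male rhesus monkey under ketamine 10 mg/kg im, head fixed; 20 min 68Ge-68Ga transmission scan, then 90 min dynamic 3D PET (6×0.5, 7×1, 20×2, 8×5 min frames) after iv [11C]-labelled tracer in saline, specific radioactivity about 2.9 TBq/μmol at injection. Regions defined on T1-weighted MRI; uptake expressed as % injected dose per mL.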
# [2] = Biodistribution in rhesus monkey cerebellum at 150.3 MBq, iv after 6.5 mins; settings: in vivo
# How it was run: (§2)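 Male rhesus monkey under ketamine (10 mg/kg im) with head fixation. After a 20 min 68Ge-68Ga transmission scan, the [11C]-labelled tracer in saline (pH 7.4) was injected iv, at 2.9 TBq/μmol specific radioactivity at injection. A dynamic 3D PET scan followed over 90 min (6×0.5, 7×1, 20×2, 8×5 min frames). Regions were defined on T1-weighted 1.5 T MRI, and uptake is given as %ID/mL.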
# Hippocampus [3] = test: Biodistribution in rhesus monkey hippocampus at 150.3 MBq, iv after 49 mins; settings: in vivo; how it was run: as §1
# [4] = Biodistribution in rhesus monkey cerebellum at 150.3 MBq, iv after 29 mins; settings: in vivo; how it was run: as §2
# [5] = Biodistribution in rhesus monkey cingulate cortex at 150.3 MBq, iv after 1.25 mins; settings: in vivo, 75 s; how it was run: as §2
# [6] = Biodistribution in rhesus monkey cerebellum at 150.3 MBq, iv after 39 mins; settings: in vivo, 0.65 h; how it was run: as §2
# [7] = Biodistribution in rhesus monkey occipital lobe at 150.3 MBq, iv after 49 mins; settings: in vivo
# How it was run: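 A male rhesus monkey was anaesthetised with ketamine 10 mg/kg im and placed in a head fixation device. A 20 min 68Ge-68Ga transmission scan was run for attenuation correction. Radiotracer in saline (pH 7.4) was given iv, about 52 pmol (18 ng), at 2.9 TBq/μmol at injection. A dynamic 3D PET scan followed for 90 min. Regional VOIs were defined on a T1-weighted MRI, with uptake expressed as %ID/mL.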
# [8] = Biodistribution in rhesus monkey cingulate cortex at 150.3 MBq, iv after 6.5 mins; settings: in vivo
# How it was run: (§3)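 Single male rhesus monkey anesthetized with ketamine 10 mg/kg im, head fixed. Attenuation correction by 20 min 68Ge-68Ga transmission scan. [11C]-tracer in saline (pH 7.4) given iv, specific radioactivity 2.9 TBq/μmol at injection. Dynamic 3D PET emission scan over 90 min in frames of 0.5 to 5 min. MRI T1 images used to define VOIs. Uptake expressed as […].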
# [9] = Biodistribution in rhesus monkey entorhinal cortex at 150.3 MBq, iv after 2.25 mins; settings: in vivo, 135 s; how it was run: as §3
# [10] = Biodistribution in rhesus monkey cerebellum at 150.3 MBq, iv after 25 mins; settings: in vivo; how it was run: as §2
# [11] = Biodistribution in rhesus monkey cingulate cortex at 150.3 MBq, iv after 47 mins; settings: in vivo; how it was run: as §2
# Striatum [12] = test: Biodistribution in rhesus monkey striatum at 150.3 MBq, iv after 37 mins; settings: in vivo
# [13] = Biodistribution in rhesus monkey entorhinal cortex at 150.3 MBq, iv after 29 mins; settings: in vivo; how it was run: as §3
# Striatum [14] = test: Biodistribution in rhesus monkey striatum at 150.3 MBq, iv after 13 mins; settings: in vivo
# [15] = Biodistribution in rhesus monkey cingulate cortex at 150.3 MBq, iv after 19 mins; settings: in vivo; how it was run: as §2
# [16] = Biodistribution in rhesus monkey cerebellum at 150.3 MBq, iv after 27 mins; settings: in vivo, 0.45 h; how it was run: as §2
# [17] = Biodistribution in rhesus monkey cerebellum at 150.3 MBq, iv after 13 mins; settings: in vivo; how it was run: as §2
# Striatum [18] = test: Biodistribution in rhesus monkey striatum at 150.3 MBq, iv after 0.25 mins; settings: in vivo, 15 s
# Hippocampus [19] = test: Biodistribution in rhesus monkey hippocampus at 150.3 MBq, iv after 29 mins; settings: in vivo; how it was run: as §1
# [20] = Biodistribution in rhesus monkey cingulate cortex at 150.3 MBq, iv after 77.5 mins; settings: in vivo; how it was run: as §3
# [21] = Biodistribution in rhesus monkey retina at 150.3 MBq, iv after 11 mins; settings: in vivo
# [22] = Biodistribution in rhesus monkey occipital lobe at 150.3 MBq, iv after 27 mins; settings: in vivo, 0.45 h; how it was run: as §1
# [23] = Biodistribution in rhesus monkey cingulate cortex at 150.3 MBq, iv after 11 mins; settings: in vivo; how it was run: as §2
# Hippocampus [24] = test: Biodistribution in rhesus monkey hippocampus at 150.3 MBq, iv after 5.5 mins; settings: in vivo; how it was run: as §1
# [25] = Biodistribution in rhesus monkey retina at 150.3 MBq, iv after 25 mins; settings: in vivo
# [26] = Biodistribution in rhesus monkey cingulate cortex at 170.3 MBq, iv after 17 mins; settings: in vivo, in the assay text read “150.3 MBq” for “170.3 MBq”; how it was run: as §3
# [27] = Biodistribution in rhesus monkey cingulate cortex at 150.3 MBq, iv after 39 mins; settings: in vivo, 0.65 h; how it was run: as §2
# [28] = Biodistribution in rhesus monkey retina at 150.3 MBq, iv after 13 mins; settings: in vivo
# [29] = Biodistribution in rhesus monkey occipital lobe at 150.3 MBq, iv after 31 mins; settings: in vivo; how it was run: as §1
# Hippocampus [30] = test: Biodistribution in rhesus monkey hippocampus at 150.3 MBq, iv after 62.5 mins; settings: in vivo; how it was run: as §1
# [31] = Biodistribution in rhesus monkey entorhinal cortex at 150.3 MBq, iv after 45 mins; settings: in vivo, 0.75 h; how it was run: as §3
# Striatum [32] = test: Biodistribution in rhesus monkey striatum at 150.3 MBq, iv after 87.5 mins; settings: in vivo
# Hippocampus [33] = test: Biodistribution in rhesus monkey hippocampus at 150.3 MBq, iv after 52.5 mins; settings: in vivo, 0.875 h; how it was run: as §1
# Striatum [34] = test: Biodistribution in rhesus monkey striatum at 150.3 MBq, iv after 39 mins; settings: in vivo, 0.65 h
# [35] = Biodistribution in rhesus monkey cerebellum at 150.3 MBq, iv after 62.5 mins; settings: in vivo; how it was run: as §2
# [36] = Biodistribution in rhesus monkey cerebellum at 150.3 MBq, iv after 31 mins; settings: in vivo; how it was run: as §2
# Striatum [37] = test: Biodistribution in rhesus monkey striatum at 150.3 MBq, iv after 35 mins; settings: in vivo
# Hippocampus [38] = test: Biodistribution in rhesus monkey hippocampus at 150.3 MBq, iv after 35 mins; settings: in vivo; how it was run: as §1
# Striatum [39] = test: Biodistribution in rhesus monkey striatum at 150.3 MBq, iv after 57.5 mins; settings: in vivo
# Hippocampus [40] = test: Biodistribution in rhesus monkey hippocampus at 150.3 MBq, iv after 15 mins; settings: in vivo, 0.25 h; how it was run: as §3
# [41] = Biodistribution in rhesus monkey retina at 150.3 MBq, iv after 19 mins; settings: in vivo
# Hippocampus [42] = test: Biodistribution in rhesus monkey hippocampus at 150.3 MBq, iv after 27 mins; settings: in vivo, 0.45 h; how it was run: as §3
# [43] = Biodistribution in rhesus monkey retina at 150.3 MBq, iv after 23 mins; settings: in vivo
# [44] = Biodistribution in rhesus monkey occipital lobe at 150.3 MBq, iv after 11 mins; settings: in vivo; how it was run: as §1
# [45] = Biodistribution in rhesus monkey occipital lobe at 150.3 MBq, iv after 6.5 mins; settings: in vivo
compound,measurement,setting,value
[11CH3]Oc1cccc(C(=O)NCCN2CCN(c3ncccc3C#N)CC2)c1,Drug uptake,[1],9.974 kBq/ml
same,Drug uptake,[2],31.35 kBq/ml
same,Drug uptake,Hippocampus [3],9.828 kBq/ml
same,Drug uptake,[4],14.54 kBq/ml
same,Drug uptake,[5],60.79 kBq/ml
same,Drug uptake,[6],10.98 kBq/ml
same,Drug uptake,[7],9.036 kBq/ml
same,Drug uptake,[8],35.15 kBq/ml
same,Drug uptake,[9],40.15 kBq/ml
same,Drug uptake,[10],15.53 kBq/ml
same,Drug uptake,[11],10.29 kBq/ml
same,Drug uptake,Striatum [12],12.6 kBq/ml
same,Drug uptake,[13],15.05 kBq/ml
same,Drug uptake,Striatum [14],24.68 kBq/ml
same,Drug uptake,[15],18.84 kBq/ml
same,Drug uptake,[16],15.14 kBq/ml
same,Drug uptake,[17],21.2714 kBq/ml
same,Drug uptake,Striatum [18],42.71 kBq/ml
same,Drug uptake,Hippocampus [19],16.7 kBq/ml
same,Drug uptake,[20],9.3 kBq/ml
same,Drug uptake,[21],49.56 kBq/ml
same,Drug uptake,[22],14.42 kBq/ml
same,Drug uptake,[23],25.93 kBq/ml
same,Drug uptake,Hippocampus [24],39.36 kBq/ml
same,Drug uptake,[25],56.02 kBq/ml
same,Drug uptake,[26],18.9122 kBq/ml
same,Drug uptake,[27],11.74 kBq/ml
same,Drug uptake,[28],50.22 kBq/ml
same,Drug uptake,[29],12.89 kBq/ml
same,Drug uptake,Hippocampus [30],8.242 kBq/ml
same,Drug uptake,[31],10.89 kBq/ml
same,Drug uptake,Striatum [32],8.125 kBq/ml
same,Drug uptake,Hippocampus [33],9.565 kBq/ml
same,Drug uptake,Striatum [34],11.52 kBq/ml
same,Drug uptake,[35],8.418 kBq/ml
same,Drug uptake,[36],13.26 kBq/ml
same,Drug uptake,Striatum [37],13.39 kBq/ml
same,Drug uptake,Hippocampus [38],12.16 kBq/ml
same,Drug uptake,Striatum [39],9.776 kBq/ml
same,Drug uptake,Hippocampus [40],20.97 kBq/ml
same,Drug uptake,[41],53.57 kBq/ml
same,Drug uptake,Hippocampus [42],15.74 kBq/ml
same,Drug uptake,[43],54.68 kBq/ml
same,Drug uptake,[44],21.64 kBq/ml
same,Drug uptake,[45],30.03 kBq/ml

# From ChEMBL document CHEMBL1268908, “Design, synthesis, radiolabeling, and in vivo evaluation of carbon-11 labeled N-[2-[4-(3-cyanopyridin-2-yl)piperazin-1-yl]ethyl]-3-methoxybenzamide, a potential positron emission tomography tracer for the dopamine D(4) receptors” (J Med Chem, 2010)
